Results of several laboratories.
Compare with care: the assays were run in different laboratories.

Structure (SMILES)	tested on	test	test system	setting	measurement	value
c1ccc(Oc2ccc(Nc3c4c(nc5ccccc35)CCC4)cc2)cc1	Leishmania donovani	parasite growth	THP-1	intracellular, amastigote	IC50	0.57 µM
O=C(O)CCC(=O)OCCN(Cc1ccc(Oc2ccc([N+](=O)[O-])cc2)cc1)C(=O)C(Cl)Cl	Leishmania donovani	parasite growth, resazurin		72 h, promastigote	IC50	2.68 µM
O=C1O[C@H]([C@@H](O)CO)C(O)=C1O		ABTS scavenging, absorbance			IC50	62.8 µM
CCOc1ccc(Nc2c3c(nc4ccccc24)CCC3)cc1	Leishmania donovani	parasite growth	THP-1	72 h, intracellular, amastigote	IC50	0.78 µM
CCCCCCCCCCCCCCCCCCOc1cccc(CC(=O)OCCC[N+](C)(C)C)c1	NCI-H522	cell growth or viability, SRB		10 µM	inhibition	21.8%
CCCCCCCCCCCCCCCCOP(=O)([O-])OCC[N+](C)(C)C	Leishmania donovani	parasite growth	THP-1	72 h, intracellular, amastigote	IC50	3.78 µM
COc1cc(/C=C/C(=O)CC(=O)/C=C/c2ccc(O)c(OC)c2)ccc1O		ABTS scavenging		20 min	IC50	165 µg/mL
Oc1ccc(C2NCCc3cc(O)c(O)cc32)cc1O (stereo not drawn)		ABTS scavenging		10 min, dark	IC50	4.93 µM
CCCCCCCCCCCCCCCCCCOc1ccccc1CC(=O)OCC[N+](C)(C)C	NCI-H522	cell growth or viability, SRB		10 µM	inhibition	97.8%
CCCCCCCCCC1NCCc2cc(O)c(O)cc21 (stereo not drawn)		ABTS scavenging		10 min, dark	IC50	57.3 µM
CCCCCCCCCCCCCCCCCCOc1ccccc1CC(=O)OCC[N+]1(C)CCCC1	NCI-H522	cell growth or viability, SRB		10 µM	inhibition	93.2%
Oc1cc2c(cc1O)C(CCc1ccccc1)NCC2 (stereo not drawn)		ABTS scavenging		10 min, dark	IC50	8.09 µM
CCCCC[C@H](O)/C=C/[C@@H]1[C@@H](C/C=C\CCCC(=O)O)[C@@H](O)C[C@H]1O	Leishmania donovani	parasite growth, resazurin		72 h, promastigote	IC50	> 100 µM
C[C@@H]1[C@H](O)[C@@H](C)/C=C/C=C/C=C/C=C/C=C/C=C/C=C/[C@H](O[C@@H]2O[C@H](C)[C@@H](O)[C@H](N)[C@@H]2O)C[C@@H]2O[C@](O)(C[C@@H](O)C[C@@H](O)[C@H](O)CC[C@@H](O)C[C@@H](O)CC(=O)O[C@H]1C)C[C@H](O)[C@H]2C(=O)O	Leishmania donovani	parasite growth	THP-1	72 h, intracellular, amastigote	IC50	0.6 µM
COc1cccc(C2NCCc3cc(O)c(O)cc32)c1 (stereo not drawn)		ABTS scavenging		10 min, dark	IC50	11.2 µM
